TRPC6 activator = activates the mouse TRPC6 cation channel. HEK293-TRPC6 membrane potential dye fluorescence; active compounds read high. B-score at 10 µM. 310,000 compounds, 0.13% hits. AID 2550;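 active = B-score of the integrated fluorescence ratio above library mean plus 3 SD, and starting fluorescence ratio within library mean plus 5 SD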;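 also: higher score means more depolarization so channel activation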
Target sequence (Q61143 whole entry, looked up): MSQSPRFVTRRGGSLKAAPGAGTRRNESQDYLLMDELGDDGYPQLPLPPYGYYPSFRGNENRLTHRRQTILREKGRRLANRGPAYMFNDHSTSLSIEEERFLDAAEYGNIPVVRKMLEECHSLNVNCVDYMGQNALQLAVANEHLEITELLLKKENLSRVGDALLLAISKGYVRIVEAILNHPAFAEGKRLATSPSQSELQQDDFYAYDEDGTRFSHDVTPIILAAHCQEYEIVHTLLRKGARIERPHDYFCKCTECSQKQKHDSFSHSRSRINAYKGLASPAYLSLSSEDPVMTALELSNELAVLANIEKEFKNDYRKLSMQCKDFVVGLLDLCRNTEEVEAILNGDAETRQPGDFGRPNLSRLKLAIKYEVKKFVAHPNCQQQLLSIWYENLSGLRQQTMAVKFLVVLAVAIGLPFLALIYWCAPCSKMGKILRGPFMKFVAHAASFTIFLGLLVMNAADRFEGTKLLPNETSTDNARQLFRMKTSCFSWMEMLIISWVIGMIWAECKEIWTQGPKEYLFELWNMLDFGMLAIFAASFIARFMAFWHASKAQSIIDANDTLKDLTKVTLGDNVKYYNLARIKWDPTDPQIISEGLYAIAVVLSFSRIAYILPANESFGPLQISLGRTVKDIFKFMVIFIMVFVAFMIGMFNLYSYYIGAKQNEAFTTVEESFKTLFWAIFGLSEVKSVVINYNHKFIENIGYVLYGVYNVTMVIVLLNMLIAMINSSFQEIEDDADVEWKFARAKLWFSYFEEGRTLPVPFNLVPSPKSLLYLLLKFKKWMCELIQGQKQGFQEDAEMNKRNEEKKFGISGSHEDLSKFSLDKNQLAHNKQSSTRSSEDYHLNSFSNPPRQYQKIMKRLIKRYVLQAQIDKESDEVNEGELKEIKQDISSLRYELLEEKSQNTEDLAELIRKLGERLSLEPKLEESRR
TRPC4 block = blocks the mouse TRPC4 cation channel; Q9QUQ5; HEK293 TRPC4beta/mu-opioid, DAMGO-evoked Fluo4 calcium flux; active compounds read low; B-score at 10 µM; 300,000 compounds, 0.39% hits; AID 2247;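 active = B-score over 3 SD under the library average, no early fluorescence shift, positive overall ratio signal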
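Assay system – HEK293 line stably carrying TRPC4beta and mu-opioid receptor · Doses – single dose · Detection – Fluo4 calcium-dye fluorescence, kinetic read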
TRPC4 act = TRPC4 (mouse) channel activation. HEK293 TRPC4beta/mu-opioid, Fluo4 calcium fluorescence; active compounds read high. Q9QUQ5. 310,000 compounds, 0.49% hits. AID 2237. B-score at 10 µM;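 active = B-score above 5 SD of library B-scores, and initial fluorescence ratio not above library mean plus 5 SD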;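 also: positive B-score marks a calcium rise read as TRPC4 activation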
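Test system: HEK293 cells stably co-expressing mouse TRPC4beta and mu-opioid receptor | Schedule: Fluo4 dye loading 45 min at room temperature, 110 s recording | Measured by: Kinetic Fluo4 calcium fluorescence, 5 s baseline at 1 Hz | Evaluation: B score of integrated ratio | Controls: Buffer (low) and maximal DAMGO (high)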
TRPC4 PAM = allosteric potentiators of mouse TRPC4 channel | Q9QUQ5 | HEK293 TRPC4beta/mu-opioid, DAMGO EC20, Fluo-4 Ca2+ flux; active compounds read high | B-score at 10 µM | 310,000 compounds, 0.42% hits | AID 2227;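 active = B-score of calcium response area above 5 SD of library B-scores, with initial fluorescence ratio within 5 SD of library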;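 also: B-score of integrated fluorescence ratio over time as area under calcium response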
TRPC6 inhibitor = inhibitors of mouse TRPC6 channel; Q61143; HEK293-TRPC6, membrane potential dye, ACh-evoked depolarization; active compounds read low; B-score at 10 µM; 310,000 compounds, 1.1% hits; AID 2553;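 active = B-score under library mean minus 3 SD, initial fluorescence not abnormally high, positive integrated signal ratio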;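 also: B-score derived from integrated fluorescence ratio over the kinetic read; more negative B-score means stronger inhibition of depolarization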
TRPC4 sel inh 2 = second check of whether TRPC6 inhibitors also affect mouse TRPC4. shares compounds with TRPC6 inhibitor. HEK293 TRPC4/MOR, membrane potential dye fluorescence; channel activated by saturating DAMGO dose. inhibition, % at 10 µM. 920 compounds, 42% hits;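 active = compounds whose fluorescence signal differed from control wells by over 3 SD, either direction, in both duplicate plates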
TRPC4 spec = selectivity of TRPC6 inhibitors: effect on mouse TRPC4; shares compounds with TRPC6 inhibitor; activity change, negative = inhibition, % at 10 µM; 920 compounds, 61% hits; HEK293 TRPC4/mu-opioid, membrane potential fluorescence;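 active = rise or fall in signal beyond 3 SD of buffer-only wells in both replicate plates, either sign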;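 also: integrated kinetic ratio of fluorescence range over baseline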
HEK293 MPD ctr 2-1 = second counter-screen for TRPC6 inhibitors: parental HEK293 cells; shares compounds with TRPC6 inhibitor; parental HEK293 membrane potential dye fluorescence; maximal acetylcholine challenge after compound addition; signal change vs control, % at 10 µM; 920 compounds, 31% hits;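 active = membrane potential signal moving either way by over 3 SD of the maximum-effect control, in both duplicate plates, meaning non-specific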
HEK293 MPD ctr-1 = checks TRPC6 inhibitor effects in parental HEK293 cells; parental HEK293 membrane potential dye fluorescence; 920 compounds, 60% hits; membrane potential signal change, % at 10 µM; shares compounds with TRPC6 inhibitor;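 active = membrane potential signal shifting up or down by more than 3 SD of buffer-only wells, on both duplicate plates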
HEK293 MPD ctr-2 = checks TRPC6 modulator effects in parental HEK293 cells. shares compounds with TRPC6 inhibitor. membrane potential dye fluorescence. 2,400 compounds, 51% hits. membrane potential signal change, % at 10 µM;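 active = membrane potential signal moves up or down beyond 5 SD from buffer-only wells, on both duplicate plates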
HEK293 MPD ctr 2-2 = second check of TRPC6 modulator effects in parental HEK293 cells; shares compounds with TRPC6 inhibitor; inhibition, % at 10 µM; membrane potential dye fluorescence; after compound, maximal acetylcholine stimulation; 2,400 compounds, 14% hits;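 active = membrane potential signal drops by more than 5 SD from the mean control signal, in both duplicate plates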;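 also: plate controls were acetylcholine ECmax control wells for no effect and buffer only wells for full effect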
TRPC4/MOR mod = mouse TRPC4 off-target activity of TRPC6 modulators | shares compounds with TRPC6 inhibitor | HEK293 TRPC4/mu-opioid, membrane potential fluorescence | percent change from control (negative = decrease, positive = increase), % at 10 µM | 2,400 compounds, 69% hits | AID 488927;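 active = membrane potential signal moved up or down beyond 5 SD of buffer control wells, in both duplicate plates, actives on both sides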;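 also: plate controls were assay buffer wells for no effect and DAMGO maximal-effect wells for full effect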
TRPC4 ctr inh 2 = second selectivity test of TRPC6 modulators against mouse TRPC4; AID 488928; 2,400 compounds, 55% hits; shares compounds with TRPC6 inhibitor; inhibition, % at 10 µM; HEK293 TRPC4/mu-opioid, membrane potential dye fluorescence; stimulated with maximal-effect DAMGO;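 active = drop in membrane potential signal beyond 5 SD of the control wells in both duplicate plates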;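 also: TRPC4 counter screen for TRPC6 hits run under conditions tuned for TRPC6 not TRPC4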
TRPC6 inh conf = confirmation of mouse TRPC6 inhibitors; HEK293-TRPC6, membrane potential dye, ACh-evoked depolarization; inhibition, % at 10 µM; shares compounds with TRPC6 inhibitor; 3,300 compounds, 43% hits;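 active = fluorescence ratio falls more than 5 SD below the full-stimulation control mean, in both duplicate runs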;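 also: integrated fluorescence ratio of peak minus minimum over baseline after agonist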
TRPC6 act conf = mouse TRPC6 activator confirmation. AID 488961. activation, % at 10 µM. 2,800 compounds, 11% hits. shares compounds with TRPC6 inhibitor. HEK293-TRPC6 membrane potential dye fluorescence, FDSS;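 active = ratio signal rise beyond 5 SD above unstimulated control wells' mean, seen in both duplicate runs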;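 also: plate controls were buffer EC0 wells for no effect and acetylcholine ECmax response for full effect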
* hit, by the source's call. Compounds with a hit are over-represented: about 2.3% of the library has one in this group of screens.

O=C(/C=C/c1ccc(N2CCC(c3ccccc3)=N2)cc1)c1ccccc1 was read as TRPC6 activator 14.9*, TRPC4 block inactive, TRPC4 act inactive, TRPC4 PAM inactive, TRPC6 inhibitor inactive, HEK293 MPD ctr-2 350.5%*, HEK293 MPD ctr 2-2 inactive, TRPC4/MOR mod 80.0%*, TRPC4 ctr inh 2 inactive, TRPC6 inh conf inactive and TRPC6 act conf 46.5%*.
For Cc1ccc(S(=O)(=O)N2CCN3CCCC3C2)cc1 (stereo not drawn) the results were TRPC6 activator inactive, TRPC4 block inactive, TRPC4 act inactive, TRPC4 PAM inactive and TRPC6 inhibitor inactive.
`C[C@H](NC(=O)[C@H](Cc1ccccc1)n1c(=O)[nH]c2ccccc2c1=O)C(=O)N1CCC[C@H]1C(=O)O` gave TRPC6 activator inactive, TRPC4 block inactive, TRPC4 act inactive, TRPC4 PAM inactive and TRPC6 inhibitor inactive.
For CC(=O)OC(C#CCN1CCOCC1)c1ccccc1 (stereo not drawn) the results were TRPC6 activator inactive, TRPC4 block inactive, TRPC4 act inactive, TRPC4 PAM inactive and TRPC6 inhibitor inactive.
`FC(F)(F)c1cnc(N2CCSCC2)c(Cl)c1` gave TRPC6 activator inactive, TRPC4 block inactive, TRPC4 act inactive, TRPC4 PAM inactive and TRPC6 inhibitor inactive.
Screening O=c1cc(CNc2ccc(Br)cc2)nc2sccn12 returned TRPC6 activator inactive, TRPC4 block inactive, TRPC4 act inactive, TRPC4 PAM inactive, TRPC6 inhibitor -7.01*, HEK293 MPD ctr-2 inactive, HEK293 MPD ctr 2-2 inactive, TRPC4/MOR mod inactive, TRPC4 ctr inh 2 inactive, TRPC6 inh conf inactive and TRPC6 act conf inactive.
Screening CN(C)c1cc(N/N=C/c2ccccc2C(F)(F)F)nc(N(C)C)n1 returned TRPC6 activator inactive, TRPC4 block inactive, TRPC4 act inactive, TRPC4 PAM inactive, TRPC6 inhibitor -5.07*, HEK293 MPD ctr-2 inactive, HEK293 MPD ctr 2-2 inactive, TRPC4/MOR mod inactive, TRPC4 ctr inh 2 inactive, TRPC6 inh conf inactive and TRPC6 act conf inactive.
For Cn1nnc2cc(C(=O)N3CCN(c4ccccn4)CC3)ccc21 the results were TRPC6 activator inactive, TRPC4 block inactive, TRPC4 act inactive, TRPC4 PAM inactive and TRPC6 inhibitor inactive.

Assay outcomes (PubChem BioAssay)
